An excerpt weighted towards active compounds, which were near 4.8% of everything screened.
ATG4B inhibitor = ATG4B protease inhibitors, primary screen, biochemical, fluorescence, uHTS | ATG4B cleavage of LC3-PLA2, NBD-HPC fluorescence, 1 h | Cysteine protease ATG4B (Homo sapiens), Q9Y4P1 | 340,000 compounds, 0.51% hits | AID 504462, 2011 | inhibition, % at 8.33 µM; in the data active = inhibition above about 40%
Calb FLC = C. albicans growth inhibition with fluconazole, primary screen, CaCi-2 strain, Alamar Blue fluorescence; AID 1979, 2009; growth inhibition, % (test concentration not listed); C. albicans CaCi-2 (fluconazole-resistant clinical isolate) + fluconazole, 48 h; 300,000 compounds, 0.57% hits;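 active = growth inhibition above about 58% in most replicates, limit read from the data, passing the limit was not always enough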;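 note: all wells also contain fluconazole at 8 µg/ml as a sub-toxic cotreatment; 0% = median of DMSO wells and 100% = median of geldanamycin control wells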
NLRP3 yeast inh = NALP3 inflammasome inhibitors in reconstituted yeast, primary screen, luminescence, uHTS; Yeast reconstituted NLRP3/ASC/caspase-1, beta-gal luminescence, 24 h; inhibition, % at 10 µM; 330,000 compounds, 0.39% hits; AID 2825, 2010;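 active = inhibition of 50% or more; inactive = inhibition below 50%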;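 note: plate controls were induced DMSO wells for no effect and uninduced yeast grown without galactose for full effect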
ALR inh = inhibitors of human ALR sulfhydryl oxidase, primary screen, biochemical, H2O2 detection, HRP-luminol luminescence, single point | FAD-linked sulfhydryl oxidase ALR (Homo sapiens), P55789 | purified ALR, DTT oxidation | inhibition, % (concentration not given with the values) | 290,000 compounds, 3.8% hits | AID 485317, 2010;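 active = mean replicate inhibition above about 79%, with every replicate also reaching it, limit read from the data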
Target sequence (P55789 whole entry, looked up): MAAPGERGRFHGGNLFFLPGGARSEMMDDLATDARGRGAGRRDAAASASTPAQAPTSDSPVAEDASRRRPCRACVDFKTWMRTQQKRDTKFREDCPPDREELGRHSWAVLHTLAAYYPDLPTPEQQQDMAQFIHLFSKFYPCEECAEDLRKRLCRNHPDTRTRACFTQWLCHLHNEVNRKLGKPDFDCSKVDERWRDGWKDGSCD
UCH37 DUB inh = inhibitors of human UCH37 deubiquitinase, primary screen, biochemical, Ub-AMC cleavage, fluorescence; Ubiquitin carboxyl-terminal hydrolase isozyme L5 (Homo sapiens), Q9Y5K5; purified proteasome/UCH37; inhibition, % (concentration not given with the values); 330,000 compounds, 0.33% hits;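 active = mean inhibition over replicate wells above about 20%, limit read from the data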;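 note: 0% = compound-free wells with enzyme and 100% = wells lacking proteasome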
Target sequence (Q9Y5K5 whole entry, looked up): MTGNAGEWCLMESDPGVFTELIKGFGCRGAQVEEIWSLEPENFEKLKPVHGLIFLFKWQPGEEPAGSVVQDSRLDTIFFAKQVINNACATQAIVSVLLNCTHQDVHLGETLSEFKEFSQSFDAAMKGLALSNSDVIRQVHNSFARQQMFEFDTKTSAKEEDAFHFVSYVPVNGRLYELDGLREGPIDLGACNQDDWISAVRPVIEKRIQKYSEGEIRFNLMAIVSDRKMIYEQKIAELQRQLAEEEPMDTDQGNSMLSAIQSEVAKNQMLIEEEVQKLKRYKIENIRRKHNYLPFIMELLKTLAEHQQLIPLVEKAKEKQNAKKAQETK
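System: Proteasome-associated human UCH37 deubiquitinase; Input: 0.15 nM proteasome in added enzyme buffer; Also added: Ub-AMC substrate from 1 µM stock; Incubation: 30 min compound-proteasome preincubation then 25 min substrate reaction, room temperature; Detection: fluorescence, ex 355 nm, em 460 nm; Read-out: % inhibition of Ub-AMC cleavage fluorescence; Benchmarks: no-proteasome and no-compound wells.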
NALP1 inh = NALP1 inflammasome inhibitors in reconstituted yeast, colorimetric, S. cerevisiae, triplicate retest. inhibition, % at 10 µM. 280,000 compounds, 0.61% hits. AID 2071, 2009. S. cerevisiae NALP1/ASC/caspase-1 growth, X-gal OD620, 72 h; in the data active = inhibition mostly above about 24%, no sharp cut-off; inactive = mostly below about 32%
* marks the source's active call; other numbers are inactive results; i = inactive; u = inconclusive; x = no result shown.

SMILES | ATG4B inhibitor | Calb FLC | NLRP3 yeast inh | ALR inh | UCH37 DUB inh | NALP1 inh
CN(C)c1ccc(C(O)P(=O)(OC2CCCCC2)OC2CCCCC2)cc1 (configuration not stated) | -3 | 4 | -18 | 97* | 7 | x
COc1ccc(CCC(=O)N2CCCC(Nc3ccc(C)c(C)c3)C2)cc1OC (configuration not stated) | -3 | 16 | 2 | 99* | 4 | 13
O=C(CN(Cc1ccc(Cl)c(Cl)c1)S(=O)(=O)c1ccccc1)NN=Cc1ccc2c(c1)OCO2 | x | x | x | x | 0 | x
CC(=O)O/N=C/c1c(N2CCOCC2)n(C)c2ccccc12 | -1 | 99* | 2 | 56 | x | 29*
CCN(CC)C(=O)C1CCCN(c2ccc([N+](=O)[O-])cc2C=NNC(=O)c2ccc([N+](=O)[O-])cc2)C1 (configuration not stated) | x | x | x | x | 4 | x
CCN(CC)c1ccc(C2C(C(=O)OCCOC)=C(C)NC3=C2C(=O)CCC3)cc1 (configuration not stated) | -6 | -11 | 13 | 99* | -55 | 27
CC1(c2ccccc2)NC(=O)N(CC(=O)Nc2ccccc2N2CCCC2)C1=O (configuration not stated) | 9 | 4 | 12 | x | 1 | x
COc1cc(C=NNc2nc(C)cc(C)n2)ccc1OC(=O)c1ccco1 | x | x | x | x | 8 | x
Cc1cc2ccccn2c1C(=O)c1ccc(Cl)cc1 | 25 | -13 | 15 | -2 | -1 | 14
Cc1ccc(C)c(NC(=O)CSc2nnc(-c3ccccc3C)o2)c1 | 3 | u | 25 | -3 | 0 | 16
O=C(NNC(=S)NCc1ccco1)c1ccc(Cl)s1 | 1 | 6 | 16 | 10 | 1 | -7
C=CCOc1ccc(/C(O)=C2\C(=O)C(=O)N(CCN(C)C)C2c2cccs2)cc1 (configuration not stated) | -6 | -2 | -16 | -3 | 24* | -19
O=C(CSc1nnc(-c2ccccc2)n1-c1ccc(Cl)cc1)NN=Cc1ccco1 | x | x | x | x | 2 | x
O=C1CCCCN1CC(=O)N1CCCC(Nc2ccc(F)cc2)C1 (configuration not stated) | 9 | u | 5 | 91* | 3 | -8
O=C(COc1ccccc1F)OCC(=O)c1ccc([N+](=O)[O-])cc1 | 1 | x | -9 | 79* | 3 | x
CC1(C)Cc2ccccc2C2=NNC(=O)C2=N1 | 8 | 46 | 14 | 99* | i | -12
N#Cc1cc(C(=O)c2ccccc2O)cn(-c2nccs2)c1=O | 2 | 11 | x | 97* | 2 | 21
N#CC(C(=O)N1CCOCC1)=c1sc(=Cc2ccccn2)c(=O)n1-c1ccccc1 | x | x | x | x | -1 | x
CNC[C@H](CC1CCCCC1)NC[C@H](Cc1ccccc1)NCCC12CC3CC(CC(C3)C1)C2 | 16 | 91* | 43 | -39 | 0 | 17
O=C(CNC(=O)c1cccs1)NN=Cc1ccc(Cl)cc1 | x | x | x | x | 5 | x
CCC(=O)NN=C(C)CC(=O)Nc1ccc(Cl)cc1 | x | x | x | x | 0 | x
CC(=NNc1ccccn1)c1ccc(OC(F)F)cc1 | x | x | x | x | 1 | x
COc1ccc2[nH]cc(C(=O)CNc3nc(C)cs3)c2c1 | 1 | 1 | 8 | 81* | -1 | -11
Cc1cccc(-n2c(C)cc(C=NNC(N)=S)c2C)c1 | x | x | x | x | -16 | x
CCOC(=O)Cc1c(C)nc2c(C#N)c[nH]n2c1=O | 2 | u | 11 | x | 1 | -8
SMILES | ATG4B inhibitor | Calb FLC | NLRP3 yeast inh | ALR inh | UCH37 DUB inh | NALP1 inh
Cc1cc(C)n(N=Cc2c[nH]c3ccccc23)c(=O)c1 | x | x | x | x | 2 | x
Nc1ccc(S(=O)(=O)NNC(=O)C(=O)NNc2ccccc2)cc1 | 1 | 106* | 13 | x | 5 | 30
CC(=O)C(=NNc1cccc(Cl)c1)Sc1cccc2cccnc12 | x | x | x | x | 7 | x
C=CCc1cccc(C=NNC(=O)C(C)Nc2ccc(C)cc2)c1O (configuration not stated) | x | x | x | x | 2 | x
CC1(C)C2CCC(C2)C1CC=NNC(N)=S (configuration not stated) | x | x | x | x | 7 | x
Cc1ccc(NC2=C(Cl)C(=O)c3ccccc3C2=O)cc1 | 15 | 19 | x | 3 | 2 | 35
NC(=O)C1CCN(C(=O)CSc2nc3ccccc3s2)CC1 | 0 | -1 | 1 | 98* | 0 | -10
Cc1ccc(S(=O)(=O)N2CCN(C(=O)COC(=O)COc3ccccc3)CC2)cc1 | -2 | u | -2 | -10 | 0 | 29*
COC(=O)C1=C(O)/C(=C\c2ccc(O)c(OC)c2)N=C1C | 13 | 24 | 5 | 99* | 12 | -5
O=C1Nc2ccccc2/C1=N\N=C\c1ccc(O)c(O)c1 | -4 | 14 | 7 | 99* | x | 2
Cc1c(Cl)c([N+](=O)[O-])nn1CCCC(=O)Nc1cccnc1 | -2 | -4 | -1 | -54 | 4 | -7
CCCNC(=O)C(=O)NN=Cc1cccs1 | x | x | x | x | 9 | x
O=C(CCN1CCOCC1)NNC(=S)NC(=O)c1ccccc1 | -8 | -3 | 18 | 99* | 1 | 16
CCOc1ccc(C(CCC(=O)O)=NNC(=O)c2cccc(S(=O)(=O)Nc3ccccc3OC)c2)cc1 | x | x | x | x | 3 | x
COc1cc(/C=C2/C(=O)CNC2=O)ccc1O | -7 | -3 | -12 | 99* | x | 0
CCCOc1ccc(Cl)cc1CNc1ccccc1 | 4 | -24 | 3 | 98* | 0 | -4
NC(=O)c1ccc(N=C2C(=O)Nc3ccc([N+](=O)[O-])cc32)cc1 | 24 | -19 | 17 | 24 | 84* | 14
O=C(N1CCN(c2ccccn2)CC1)C(Cl)(Cl)Cl | -8 | 3 | 24 | 1 | 1 | 55*
Cc1cc(NC(=O)CSc2nc(=O)n(CCN(C)C)c3c2CCCC3)no1 | 4 | -4 | 11 | 8 | 3 | x
C=CCSC(=S)NC1CCS(=O)(=O)C1 (configuration not stated) | -7 | 19 | 25 | x | 1 | 82*
CC(/C=C/c1ccco1)=NNC(=O)c1cc(C)[nH]n1 | x | x | x | x | 6 | x
CCNS(=O)(=O)c1ccc(NC(=O)c2cccnc2)cc1 | 3 | 100* | -2 | -3 | 2 | 1
CSc1ncccc1C(=O)N1CCCC(C(=O)c2cc(F)ccc2F)C1 (configuration not stated) | 0 | 22 | 6 | -2 | 6 | -22
COc1ccc(O[C@H]2C=C[C@@H](c3ccccc3)O[C@@H]2COC(=O)CCC(C)=NO[C@H](C)c2cn([C@@H]3COC[C@H]3O)nn2)cc1 | x | x | x | x | 1 | x
CN(C)S(=O)(=O)c1cccc(NC(=S)N/N=C/c2cc(Br)ccc2O)c1 | -3 | 81* | 20 | x | x | 29
COC1=C(Nc2ccc(OC)cc2)C(=O)c2ccccc2C1=O | 7 | x | 20 | 26 | 6 | 42
Cc1ccc2[nH]c(=O)c(C3C(C#N)=C(N)Oc4c3ccc3cccnc43)cc2c1 (configuration not stated) | -3 | 99* | 25 | -5 | 0 | 11
